Data from ChEMBL document CHEMBL4346654 (Eur J Med Chem, 2019).
Values after ≈ are worked out from the molar mass of the structure shown.

Columns and labels:
Format in all cases: functional
[1] = tested on: Staphylococcus aureus; assay: Antibacterial activity against MLS-resistant Staphylococcus aureus PU 32 expressing inducible ermA gene assessed as reduction in microbial growth by CLSI based two-fold broth dilution method
[2] = tested on: Streptococcus pneumoniae; assay: Antibacterial activity against erythromycin-susceptible Streptococcus pneumoniae ATCC49619 assessed as reduction in microbial growth by CLSI based two-fold broth dilution method
[3] = tested on: Streptococcus pneumoniae; assay: Bactericidal activity against erythromycin-susceptible Streptococcus pneumoniae ATCC49619 pretreated followed by subculture in absence of compound measured after 24 hrs
Method in brief: (§1)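 Isolates were identified by 16S rDNA sequencing. MIC was determined by CLSI-recommended two-fold broth dilution. For MBC, samples from 1–8 fold MIC were transferred to culture medium and subcultured for 24 h without antibiotic.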

[4] = tested on: Haemophilus influenzae; assay: Antibacterial activity against azithromycin-susceptible Haemophilus influenzae ATCC 49247 assessed as reduction in microbial growth by CLSI based two-fold broth dilution method
[5] = tested on: Streptococcus pneumoniae; assay: Selectivity ratio of MBC to MIC for erythromycin-susceptible Streptococcus pneumoniae ATCC49619; method in brief: as §1
[6] = tested on: Streptococcus pneumoniae; assay: Antibacterial activity against Streptococcus pneumoniae 07P390 expressing constitutive ermB gene assessed as reduction in microbial growth by CLSI based two-fold broth dilution method
[7] = tested on: Streptococcus pneumoniae; assay: Antibacterial activity against penicillin-susceptible Streptococcus pneumoniae PU 09 expressing mef gene assessed as reduction in microbial growth by CLSI based two-fold broth dilution method
[8] = tested on: Streptococcus pneumoniae; assay: Bactericidal activity against penicillin-susceptible Streptococcus pneumoniae PU 09 expressing mef gene pretreated followed by subculture in absence of compound measured after 24 hrs; method in brief: as §1
[9] = tested on: Streptococcus pneumoniae; assay: Selectivity ratio of MBC to MIC for penicillin-susceptible Streptococcus pneumoniae PU 09 expressing mef gene; method in brief: as §1
[10] = tested on: Streptococcus pneumoniae; assay: Bactericidal activity against Streptococcus pneumoniae 07P390 expressing constitutive ermB gene pretreated followed by subculture in absence of compound measured after 24 hrs; method in brief: as §1
[11] = tested on: Haemophilus influenzae; assay: Bactericidal activity against azithromycin-susceptible Haemophilus influenzae ATCC 49247 pretreated followed by subculture in absence of compound measured after 24 hrs; method in brief: as §1
[12] = tested on: Haemophilus influenzae; assay: Selectivity ratio of MBC to MIC for azithromycin-susceptible Haemophilus influenzae ATCC 49247; method in brief: as §1
[13] = tested on: Streptococcus pyogenes; assay: Antibacterial activity against MLS-resistant Streptococcus pyogenes 01-968 expressing inducible ermB gene assessed as reduction in microbial growth by CLSI based two-fold broth dilution method
[14] = tested on: Streptococcus pyogenes; assay: Bactericidal activity against MLS-resistant Streptococcus pyogenes 01-968 expressing inducible ermB gene pretreated followed by subculture in absence of compound measured after 24 hrs
Method in brief: (§2)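 MBC assay. Following MIC determination by CLSI standard two-fold broth dilution, samples at 1–8 fold MIC were transferred to fresh culture medium. They were subcultured for 24 h without antibiotic. Isolates were identified by 16S rDNA sequencing. S. aureus ATCC 29213 was used as a control strain.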

[15] = tested on: Streptococcus pyogenes; assay: Selectivity ratio of MBC to MIC for MLS-resistant Streptococcus pyogenes 01-968 expressing inducible ermB gene
Method in brief: (§3)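 MBC/MIC ratio. MIC was measured by CLSI standard two-fold broth dilution. MBC was measured by transferring samples at 1–8 fold MIC to culture medium and subculturing for 24 h without antibiotic. Isolates were identified by 16S rDNA sequencing.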

[16] = tested on: Staphylococcus aureus; assay: Bactericidal activity against MLS/methicillin-resistant Staphylococcus aureus PU 32 expressing inducible ermA gene pretreated followed by subculture in absence of compound measured after 24 hrs; method in brief: as §2
[17] = tested on: Staphylococcus aureus; assay: Selectivity ratio of MBC to MIC for MLS/methicillin-resistant Staphylococcus aureus PU 32 expressing inducible ermA gene; method in brief: as §3
[18] = tested on: Staphylococcus aureus; assay: Antibacterial activity against MLS-resistant Staphylococcus aureus PU 20 expressing constitutive ermC gene assessed as reduction in microbial growth by CLSI based two-fold broth dilution method
[19] = tested on: Staphylococcus aureus; assay: Bactericidal activity against MLS-resistant Staphylococcus aureus PU 20 expressing constitutive ermC gene pretreated followed by subculture in absence of compound measured after 24 hrs; method in brief: as §2
[20] = tested on: Streptococcus pneumoniae; assay: Selectivity ratio of MBC to MIC for Streptococcus pneumoniae 07P390 expressing constitutive ermB gene; method in brief: as §1

Row | SMILES | MIC [1] | MIC [2] | MBC [3] | MIC [4] | Selectivity ratio [5] | MIC [6] | MIC [7] | MBC [8] | Selectivity ratio [9] | MBC [10] | MBC [11] | Selectivity ratio [12] | MIC [13] | MBC [14] | Selectivity ratio [15] | MBC [16] | Selectivity ratio [17] | MIC [18] | MBC [19] | Selectivity ratio [20]
1 | CC[C@H]1OC(=O)[C@@](C)(F)C(=O)[C@H](C)[C@@H](O[C@@H]2O[C@H](C)C[C@H](N(C)C)[C@H]2O)[C@](C)(OC)C[C@@H](C)/C(=N\OC/C=C/c2cncc(C(N)=O)c2)[C@H](C)[C@H]2OC(=O)O[C@@]21C | 0.25 µg/mL | 0.031 µg/mL | 0.031 µg/mL (≈ 0.0384 µM) | 8 µg/mL | 1 | 32 µg/mL | 0.5 µg/mL | 1 µg/mL (≈ 1.24 µM) | 2 | > 32 µg/mL | 16 µg/mL (≈ 19.8 µM) | 2 | 0.062 µg/mL | > 0.5 µg/mL | >8 | > 2 µg/mL | >8 | 256 µg/mL | > 256 µg/mL | 
2 | CC[C@H]1OC(=O)[C@@](C)(F)C(=O)[C@H](C)[C@@H](O[C@@H]2O[C@H](C)C[C@H](N(C)C)[C@H]2O)[C@](C)(OC)C[C@@H](C)/C(=N\OCC#Cc2ccc(N)nc2)[C@H](C)[C@H]2OC(=O)O[C@@]21C | 1 µg/mL | 0.25 µg/mL | 0.5 µg/mL (≈ 0.644 µM) | 16 µg/mL | 2 | > 32 µg/mL | 2 µg/mL | 2 µg/mL (≈ 2.57 µM) | 1 |  | 32 µg/mL (≈ 41.2 µM) | 2 | 0.125 µg/mL | > 1 µg/mL | >8 | > 8 µg/mL | >8 | 256 µg/mL | > 256 µg/mL | 
3 | CC[C@H]1OC(=O)[C@@](C)(F)C(=O)[C@H](C)[C@@H](O[C@@H]2O[C@H](C)C[C@H](N(C)C)[C@H]2O)[C@](C)(OC)C[C@@H](C)/C(=N\OC/C=C/c2cncc(O)c2)[C@H](C)[C@H]2OC(=O)O[C@@]21C | 0.25 µg/mL | 0.125 µg/mL | 0.5 µg/mL (≈ 0.641 µM) | 16 µg/mL | 4 | 32 µg/mL | 2 µg/mL | 4 µg/mL (≈ 5.13 µM) | 2 | > 32 µg/mL | 16 µg/mL (≈ 20.5 µM) | 1 | 0.062 µg/mL | > 0.5 µg/mL | >8 | > 2 µg/mL | >8 | 256 µg/mL | > 256 µg/mL | 
4 | CC[C@H]1OC(=O)[C@@](C)(F)C(=O)[C@H](C)[C@@H](O[C@@H]2O[C@H](C)C[C@H](N(C)C)[C@H]2O)[C@](C)(OC)C[C@@H](C)/C(=N\OCC#Cc2ccc([N+](=O)[O-])nc2)[C@H](C)[C@H]2OC(=O)O[C@@]21C | 0.25 µg/mL | 0.125 µg/mL | 0.125 µg/mL (≈ 0.155 µM) | 16 µg/mL | 1 | > 32 µg/mL | 1 µg/mL | 4 µg/mL (≈ 4.96 µM) | 4 |  | 32 µg/mL (≈ 39.7 µM) | 2 | 0.016 µg/mL | 0.062 µg/mL (≈ 0.0768 µM) | 4 | 2 µg/mL (≈ 2.48 µM) | 8 | 128 µg/mL | > 256 µg/mL | 
5 | CC[C@H]1OC(=O)[C@@](C)(F)C(=O)[C@H](C)[C@@H](O[C@@H]2O[C@H](C)C[C@H](N(C)C)[C@H]2O)[C@](C)(OC)C[C@@H](C)/C(=N\OCC#Cc2cncc(C(=O)NC)c2)[C@H](C)[C@H]2OC(=O)O[C@@]21C | 0.5 µg/mL | 0.125 µg/mL | 0.25 µg/mL (≈ 0.305 µM) | 8 µg/mL | 2 | 32 µg/mL | 1 µg/mL | 1 µg/mL (≈ 1.22 µM) | 1 | > 32 µg/mL | 16 µg/mL (≈ 19.5 µM) | 2 | 0.062 µg/mL | > 0.5 µg/mL | >8 | > 4 µg/mL | >8 | 256 µg/mL | > 256 µg/mL | 
6 | CC[C@H]1OC(=O)[C@@](C)(F)C(=O)[C@H](C)[C@@H](O[C@@H]2O[C@H](C)C[C@H](N(C)C)[C@H]2O)[C@](C)(OC/C=C/c2cncc(C(=O)O)c2)C[C@@H](C)/C(=N\OC)[C@H](C)[C@H]2OC(=O)O[C@@]21C | 2 µg/mL | 0.25 µg/mL | 0.5 µg/mL (≈ 0.619 µM) | 8 µg/mL | 2 | 1 µg/mL | 32 µg/mL | > 32 µg/mL |  | 4 µg/mL (≈ 4.95 µM) | 8 µg/mL (≈ 9.9 µM) | 1 | 0.125 µg/mL | > 1 µg/mL | >8 | > 16 µg/mL | >8 | > 256 µg/mL |  | 4
7 | CC[C@H]1OC(=O)[C@@](C)(F)C(=O)[C@H](C)[C@@H](O[C@@H]2O[C@H](C)C[C@H](N(C)C)[C@H]2O)[C@](C)(OC)C[C@@H](C)/C(=N\OCC#Cc2cnc(N)c3ccccc23)[C@H](C)[C@H]2OC(=O)O[C@@]21C | 8 µg/mL | 2 µg/mL | 4 µg/mL (≈ 4.84 µM) | 64 µg/mL | 2 | > 32 µg/mL | 16 µg/mL | 16 µg/mL (≈ 19.3 µM) | 1 |  | 64 µg/mL (≈ 77.4 µM) | 1 | 1 µg/mL | 8 µg/mL (≈ 9.67 µM) | 8 | 32 µg/mL (≈ 38.7 µM) | 4 | 128 µg/mL | > 128 µg/mL | 
8 | CC[C@H]1OC(=O)[C@@](C)(F)C(=O)[C@H](C)[C@@H](O[C@@H]2O[C@H](C)C[C@H](N(C)C)[C@H]2O)[C@](C)(OC)C[C@@H](C)/C(=N\OCC#Cc2cncc(C#N)c2)[C@H](C)[C@H]2OC(=O)O[C@@]21C | 0.5 µg/mL | 0.125 µg/mL | 0.125 µg/mL (≈ 0.159 µM) | 8 µg/mL | 1 | > 32 µg/mL | 1 µg/mL | 2 µg/mL (≈ 2.54 µM) | 2 |  | 16 µg/mL (≈ 20.3 µM) | 2 | 0.25 µg/mL | > 2 µg/mL | >8 | > 4 µg/mL | >8 | 128 µg/mL | > 256 µg/mL | 
